The subject of one assay is HCT-116. Kind of assay: Cytotoxicity against human HCT116 cells measured per disk after 5 days by hemocytometer counting. Format: functional, cell-based. A digest of the protocol:
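HCT-116 cells seeded at 5 × 10^4 cells per T25 flask in RPMI-1640 with 15% FBS, 1% penicillin-streptomycin and 1% glutamine, 37 °C, 5% CO2. Drug added at several concentrations on day 3, then incubated 120 h (5 d). Cells trypsinized, washed and resuspended in HBSS, counted by hemocytometer. Counts normalized to untreated control to give IC50.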

Assay [1] has as its system MC-38. Kind of assay: Selective toxicity against mouse C38 cells assessed as differential zone units at 0.26 ug/mL by disk diffusion soft agar colony formation assay relative to mouse L1210 cells. The assay is classed as functional. A digest of the protocol:
(§1)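 Murine Colon 38 and leukemia L1210 cells tested in the disk diffusion soft agar colony formation assay. Differential cytotoxicity expressed as the difference in inhibition zone size between the two lines, in zone units (200 zone units = 6 mm).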
For orientation: A growth-free zone around the sample is the usual read-out of agar diffusion tests.

The test system of assay [2] is MC-38. Kind of assay: Selective toxicity against mouse C38 cells assessed as differential zone units at 0.24 ug/mL by disk diffusion soft agar colony formation assay relative to mouse L1210 cells. Format: functional. A digest of the protocol:
(§2)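 Disk diffusion soft agar colony-formation assay with murine Colon 38 (colon adenocarcinoma) and L1210 (lymphocytic leukemia) cells. The zone of inhibited colony formation around each disk is measured in zone units, where 200 zone units = 6 mm. Selectivity is the solid tumor minus leukemia zone difference.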

The test system of assay [3] is MC-38. Kind of assay: Selective toxicity against mouse C38 cells assessed as differential zone units at 68 ug/mL by disk diffusion soft agar colony formation assay relative to mouse L1210 cells. The assay is classed as functional. A digest of the protocol: as §1
The test system of assay [4] is MC-38. The experiment in a line: Selective toxicity against mouse C38 cells assessed as differential zone units at 1.9 ug/mL by disk diffusion soft agar colony formation assay relative to mouse L1210 cells. Format: functional. The method in brief: as §1
In assay [5] the test system is MC-38. The experiment in a line: Selective toxicity against mouse C38 cells assessed as differential zone units at 66 ug/mL by disk diffusion soft agar colony formation assay relative to mouse L1210 cells. Format: functional. The method in brief:
as §1

The subject of assay [6] is MC-38. Kind of assay: Selective toxicity against mouse C38 cells assessed as differential zone units at 0.23 ug/mL by disk diffusion soft agar colony formation assay relative to mouse L1210 cells. Format: functional. A digest of the protocol: as §2

A value given as a limit tells only on which side of the number the result lay.

Here are results for seven compounds from ChEMBL document CHEMBL1773032, “Pierreiones A-D, solid tumor selective pyranoisoflavones and other cytotoxic constituents from Antheroporum pierrei” (J Nat Prod, 2011).

`C=C(C)[C@H]1Cc2c(ccc3c2O[C@@H]2COc4cc(OC)c(OC)cc4[C@]2(O)C3=O)O1` [ROTENOLONE] displayed an IC50 with HCT-116 of 0.055 µg. In addition, the Activity with MC-38 [1] came to 450 Zone units. Regarding `COc1cc2c(cc1OC)[C@]1(O)C(=O)c3ccc4c(c3O[C@@H]1CO2)C=CC(C)(C)O4` [TEPHROSIN], the Activity in the assay with MC-38 [2] amounted to 550 Zone units. For the same compound, in the assay with HCT-116, the IC50 amounted to 0.04 µg.

For `COc1cc(-c2coc3cc4c(c(OC)c3c2=O)C=CC(C)(C)O4)ccc1OC[C@@H](O)C(C)(C)O` [PIERREIONE A], the IC50 with HCT-116 was 7.5 µg. Also, in the assay on MC-38 [3], the Activity is listed as 300 Zone units. On to `COc1cc(-c2coc3cc4c(cc3c2=O)C=CC(C)(C)O4)ccc1OCC=C(C)C` [PIERREIONE D], for which the Activity in the assay with MC-38 [4] amounted to 600 Zone units. The IC50 with HCT-116 stood at 30 µg. `COc1cc(-c2coc3cc4c(c(OC)c3c2=O)C=CC(C)(C)O4)ccc1OCC=C(C)C` [PIERREIONE C] came in with an IC50 in the assay with HCT-116 of over 46 µg. With `COc1cc(-c2coc3cc4c(cc3c2=O)C=CC(C)(C)O4)ccc1OC[C@@H](O)C(C)(C)O` [PIERREIONE B], the Activity in the assay on MC-38 [5] worked out at 300 Zone units. This compound yielded an IC50 in the assay on HCT-116 of 18 µg.

`C=C(C)[C@H]1Cc2c(ccc3c2O[C@@H]2COc4cc(OC)c(OC)cc4[C@@H]2C3=O)O1` [ROTENONE]: in the assay on MC-38 [6], the Activity was 500 Zone units. Further, the IC50 with HCT-116 turned out to be 0.045 µg.
